Assay [1] is described as follows: reducers of endogenous Her2 protein level, primary screen, SKBR3 breast tumor cells, AlphaScreen, ATP viability (AID 461;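 active = Her2 level under about 52% in both replicate screens, with viability over 70% of control, limit read from the data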;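 for Her2 level: lower value means less Her2 protein in the cells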;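 for viability: percent of carrier control wells set as 100% viability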). Particulars: 18-24 h, measured here: SKBR3 viability, ATP luminescence, at 10 µM.
The target in assay [2] is Receptor tyrosine-protein kinase erbB-2 (Homo sapiens) (UniProt P04626). The assay is described as above. Particulars: 18-24 h, at 10 µM, stronger effect = lower value.
Receptor tyrosine-protein kinase erbB-2 (Homo sapiens), sequence (P04626 whole entry, looked up): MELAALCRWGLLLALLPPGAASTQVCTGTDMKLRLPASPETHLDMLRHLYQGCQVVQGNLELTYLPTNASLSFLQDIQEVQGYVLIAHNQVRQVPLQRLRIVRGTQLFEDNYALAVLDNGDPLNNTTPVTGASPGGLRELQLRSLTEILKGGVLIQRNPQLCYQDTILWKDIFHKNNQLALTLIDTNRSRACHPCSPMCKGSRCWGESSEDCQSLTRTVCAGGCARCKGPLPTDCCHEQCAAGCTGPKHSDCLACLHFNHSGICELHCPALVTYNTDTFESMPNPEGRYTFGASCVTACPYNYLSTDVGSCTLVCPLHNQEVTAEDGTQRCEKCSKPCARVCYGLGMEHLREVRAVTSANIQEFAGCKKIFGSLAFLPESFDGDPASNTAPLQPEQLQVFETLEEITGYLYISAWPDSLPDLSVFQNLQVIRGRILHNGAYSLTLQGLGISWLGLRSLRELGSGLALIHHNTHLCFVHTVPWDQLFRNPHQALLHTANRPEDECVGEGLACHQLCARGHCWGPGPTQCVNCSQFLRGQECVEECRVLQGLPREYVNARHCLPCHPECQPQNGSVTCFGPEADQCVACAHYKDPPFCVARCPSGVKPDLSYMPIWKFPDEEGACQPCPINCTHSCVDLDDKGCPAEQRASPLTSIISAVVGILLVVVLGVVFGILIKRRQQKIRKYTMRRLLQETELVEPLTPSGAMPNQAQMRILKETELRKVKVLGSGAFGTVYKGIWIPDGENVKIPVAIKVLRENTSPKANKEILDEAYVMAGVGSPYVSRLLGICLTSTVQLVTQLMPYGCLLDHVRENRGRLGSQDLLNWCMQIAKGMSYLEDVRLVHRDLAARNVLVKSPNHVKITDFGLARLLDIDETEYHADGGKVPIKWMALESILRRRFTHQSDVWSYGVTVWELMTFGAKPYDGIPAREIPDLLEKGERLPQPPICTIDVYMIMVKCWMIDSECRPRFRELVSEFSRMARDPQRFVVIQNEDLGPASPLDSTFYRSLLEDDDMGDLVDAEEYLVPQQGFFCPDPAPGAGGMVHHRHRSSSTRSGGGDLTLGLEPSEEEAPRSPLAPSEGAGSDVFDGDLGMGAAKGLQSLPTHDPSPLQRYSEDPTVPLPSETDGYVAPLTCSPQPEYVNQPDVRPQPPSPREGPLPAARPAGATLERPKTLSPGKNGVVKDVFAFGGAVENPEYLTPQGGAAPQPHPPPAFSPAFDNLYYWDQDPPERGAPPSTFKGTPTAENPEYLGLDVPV
Assay [3] can be described thus: SK-BR-3 cell growth inhibitors, pilot screen, 24 h, human (AID 572;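 active = viability at or below 10% of carrier control in both of two separate runs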;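 note: compound exposure lasted between 18 and 24 h rather than exactly 24 h; 100% = carrier-treated control wells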). Particulars: SK-BR-3 viability, CellTiter-Glo luminescence, at 10 µM, stronger effect = lower value. Background: In ATP-based viability assays light output follows the ATP content of the culture.
Assay [4] is described as follows: HUVEC growth inhibition – cell-based, human, primary screen (AID 575).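 Note: 100% = median of untreated cell wells with 0.1% DMSO on each plate.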 Particulars: HUVEC proliferation, CellTiter-Glo luminescence, 72 h; at 10 µM; stronger effect = lower value. Summed up:
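Test system: primary human umbilical vein endothelial cells; medium: endothelial basal medium with 2% FBS plus growth supplements; dosing: 10 µM compound only; times: 72 h treatment at 37 °C; signal: CTG luminescence; read-out: % viability relative to median vehicle-well signal on each plate; control set: vehicle and MePR control wells; plate: 384-well, collagen-coated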

Assay [5] can be described thus: growth inhibitors of H69AR lung tumor, primary screen, human, duplicate replicates (AID 580;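 active = viability at or under a set limit in both replicates, limit being median viability minus 3 SD, cut at about 48% in these data, passing the limit was not always enough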;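 note: 100% = mean luminescence of untreated wells and 0% = no signal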). Particulars: H69AR lung tumor cells viability, ATP luminescence, 72 h; at 10 µM; stronger effect = lower value.
Assay [6] is described as follows: reversal of MRP1-mediated doxorubicin resistance, pilot screen, H69AR cells, doxorubicin co-treatment (AID 601;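 active = viability loss from added drug above about 55%, and viability with drug at most 40%, in both replicates, limit read from the data, passing the limit was not always enough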). Particulars: CellTiter-Glo, 72 h, at 10 µM; for differential viability (reversal): stronger effect = higher value.
The nature of assay [7]: 384-well plate pilot, post-Golgi transport modulator project, inhibition of yeast transport mutant growth (AID 636; in the data active = inhibition above about 31%). Particulars: absorbance 615 nm, about 18 h, stronger effect = higher value.
Assay [8] in a line: growth suppression of yeast trafficking mutant, preliminary HTS, modulators of trafficking downstream of Golgi apparatus project, 1536-format plate, OD 615 nm (AID 637; in the data active = inhibition above about 30%). Particulars: yeast transport mutant growth, absorbance 615 nm, 18 h; stronger effect = higher value.
Setting [9] is: H69AR cells + 2 uM doxorubicin, measured here: viability with 2 uM doxorubicin, stronger effect = lower value.
Where [10] appears, read: H69AR cells, compound alone cytotoxicity.

The source made the active and inactive calls.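 Rule for the calls, unless noted: active = viability at or below 30% in both replicate assays; inconclusive = viability at or below 30% in just one of the two assays; inactive = the rest.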

`Cc1cc(NCCN2CCCCC2)n2c(nc3ccccc32)c1C#N`: the viability (usually a read-out of living cells in per cent, often relative to untreated cells) in assay [1] was 87.5%; in assay [3] it was 87.5% (inactive); in assay [4] it was 96.2% (inactive); in assay [5], 85.1% (inactive); in assay [6] (setting [9]), 92.6%; in assay [6] (setting [10]), 85.1%. Besides, the Her2 level in assay [2] was 65.5% (inactive). Besides, in assay [6] (H69AR cells + 2 uM doxorubicin), the differential viability (reversal) was -7.47% (inactive). Moreover, the inhibition (commonly the drop in the measured response relative to a control, in per cent) was -5.6% (inactive) in assay [7] and 4.1% (inactive) in assay [8].
Take `c1ccc(CC2CCN(c3nc4ccccc4n4nnnc34)CC2)cc1`: the viability in assay [1] was 84%; in assay [3], 84% (inactive); in assay [4] it was 88.6% (inactive); in assay [5], 81.5% (inactive); in assay [6] (setting [9]) it was 73.2%; in assay [6] (setting [10]), 81.5%. Also, the Her2 level in assay [2] was 86% (inactive). For the same compound, in assay [6] (H69AR cells + 2 uM doxorubicin), the differential viability (reversal) was 8.36% (inactive). The inhibition in assay [7] was 0% (inactive); in assay [8], 1.5% (inactive).
For `Cc1cnc(C(=O)OCC(=O)Nc2ccc(Cl)cc2Cl)cn1`, the viability in assay [1] is 89.5%; in assay [3], 89.5% (inactive); in assay [4], 90.5% (inactive); in assay [5], 103% (inactive); in assay [6] (setting [9]) it was 86.3%; in assay [6] (setting [10]), 103%. Besides, in assay [2], the Her2 level is 100% (inactive). Also, the differential viability (reversal) in assay [6] (H69AR cells + 2 uM doxorubicin) was 16.4% (inactive). Also, the values for the inhibition in assay [7] and in assay [8] were -8.49% (inactive) and 2.38% (inactive), respectively.
`O=c1[nH]c(=O)n(C2CCCCCC2)c(O)c1C=NCc1ccc(F)cc1`: the viability in assay [1] is 90%; in assay [3], 90% (inactive); in assay [4], 90.1% (inactive); in assay [5], 81.5% (inactive); in assay [6] (setting [9]) it was 86.3%; in assay [6] (setting [10]), 81.5%. Also, the Her2 level in assay [2] was 86.5% (inactive). Further, the differential viability (reversal) in assay [6] (H69AR cells + 2 uM doxorubicin) is -4.79% (inactive). Moreover, the results for the inhibition in assay [7] and in assay [8] were -6.8% (inactive) and -2.22% (inactive), respectively.
Regarding `c1ccc(-n2c(Sc3cnccn3)nnc2-c2cccs2)cc1`, the viability in assay [1] is 114%; in assay [3] it was 114% (inactive); in assay [4] it was 89.1% (inactive); in assay [5] it was 95.8% (inactive); in assay [6] (setting [9]), 88.5%; in assay [6] (setting [10]) it was 95.8%. In assay [2], the Her2 level is 109% (inactive). The differential viability (reversal) in assay [6] (H69AR cells + 2 uM doxorubicin) is 7.33% (inactive). The inhibition is -5.41% (inactive) in assay [7] and -3.49% (inactive) in assay [8].
`Cc1cc(=O)oc2ccc(OCC(=O)N3CCC(C)CC3)cc12`: the viability in assay [1] was 87%; in assay [3], 87% (inactive); in assay [4] it was 92.3% (inactive); in assay [5] it was 96.3% (inactive); in assay [6] (setting [9]) it was 90.7%; in assay [6] (setting [10]), 96.3%. Besides, in assay [2], the Her2 level was 90% (inactive). The differential viability (reversal) in assay [6] (H69AR cells + 2 uM doxorubicin) is 5.65% (inactive). Further, the inhibition in assay [7] is -1.05% (inactive); in assay [8] it was 1.15% (inactive).
With `CC1CCCN(C(=O)c2cc(F)c(F)cc2Cl)C1` (stereo not given), the viability in assay [1] was 99%; in assay [3], 99% (inactive); in assay [4], 104% (inactive); in assay [5], 89.2% (inactive); in assay [6] (setting [9]) it was 94.1%; in assay [6] (setting [10]) it was 89.2%. Moreover, in assay [2], the Her2 level is 95.5% (inactive). Besides, in assay [6] (H69AR cells + 2 uM doxorubicin), the differential viability (reversal) is -4.92% (inactive). Besides, the inhibition in assay [7] is -4.93% (inactive); in assay [8], -3.77% (inactive).
As to `CS(=O)(=O)N1CCCC(C(=O)NCCCN2CCC(Cc3ccccc3)CC2)C1` (stereo not given), the viability in assay [1] is 108%; in assay [3], 108% (inactive); in assay [4], 101% (inactive); in assay [5], 103% (inactive); in assay [6] (setting [9]), 103%; in assay [6] (setting [10]), 103%. In assay [2], the Her2 level was 115% (inactive). Besides, the differential viability (reversal) in assay [6] (H69AR cells + 2 uM doxorubicin) was 0.23% (inactive). The inhibition in assay [7] was 2.6% (inactive); in assay [8] it was -5.56% (inactive).
Consider `CC(C)Cn1c(CN2CCN(c3ccccc3F)CC2)nc2c1c(=O)[nH]c(=O)n2C`, for which the viability in assay [1] was 93%; in assay [3], 93% (inactive); in assay [4], 72.9% (inactive); in assay [5], 93% (inactive); in assay [6] (setting [9]) it was 84.8%; in assay [6] (setting [10]), 93%. Further, the Her2 level in assay [2] was 93% (inactive). Also, in assay [6] (H69AR cells + 2 uM doxorubicin), the differential viability (reversal) is 8.27% (inactive). Moreover, the inhibition was -4.27% (inactive) in assay [7] and -0.66% (inactive) in assay [8].
Take `CC1CCCC(C(=O)OCc2ccccc2)N1` (stereo not given): the viability in assay [1] was 119%; in assay [3], 119% (inactive); in assay [4], 102% (inactive); in assay [5] it was 97.2% (inactive); in assay [6] (setting [9]) it was 91%; in assay [6] (setting [10]), 97.2%. Also, the Her2 level in assay [2] is 94% (inactive). The differential viability (reversal) in assay [6] (H69AR cells + 2 uM doxorubicin) is 6.15% (inactive). In addition, the inhibition in assay [7] is -2.63% (inactive); in assay [8], -1.11% (inactive).
As for `N#Cc1c(N2C(=O)C3C4C=CC(C4)C3C2=O)sc2c1CCC2` (stereo not given), the viability in assay [1] was 91.5%; in assay [3], 91.5% (inactive); in assay [4], 91% (inactive); in assay [5], 90.3% (inactive); in assay [6] (setting [9]), 100%; in assay [6] (setting [10]) it was 90.3%. In addition, the Her2 level in assay [2] was 86.5% (inactive). Further, the differential viability (reversal) in assay [6] (H69AR cells + 2 uM doxorubicin) was -10.1% (inactive). Further, the inhibition in assay [7] is -5.07% (inactive); in assay [8] it was -2.62% (inactive).
For the compound `CCN(Cc1ccccc1)C(c1ccncc1)c1nnnn1C(C)(C)C` (stereo not given), the viability was 102% in assay [1]; 102% (inactive) in assay [3]; 99.5% (inactive) in assay [4]; 78.6% (inactive) in assay [5]; 79.1% in assay [6] (setting [9]); 78.6% in assay [6] (setting [10]). Further, the Her2 level in assay [2] is 76% (inactive). Also, the differential viability (reversal) in assay [6] (H69AR cells + 2 uM doxorubicin) is -0.555% (inactive). The inhibition was -5.73% (inactive) in assay [7] and 4.26% (inactive) in assay [8].
As to `O=S(=O)(NCC(c1cccnc1)N1CCN(c2ccccc2)CC1)c1cc(F)ccc1F` (stereo not given), the viability in assay [1] was 98.5%; in assay [3], 98.5% (inactive); in assay [4] it was 81.5% (inactive); in assay [5] it was 86.4% (inactive); in assay [6] (setting [9]), 94.7%; in assay [6] (setting [10]) it was 86.4%. The Her2 level in assay [2] was 87% (inactive). Also, the differential viability (reversal) in assay [6] (H69AR cells + 2 uM doxorubicin) was -8.3% (inactive). In addition, the inhibition was 5.19% (inactive) in assay [7] and 92% (active) in assay [8].
Consider `O=C(Nc1cccc(C(F)(F)F)c1)c1ccco1`, for which the viability in assay [1] was 129%; in assay [3] it was 129% (inactive); in assay [4] it was 95.9% (inactive); in assay [5], 103% (inactive); in assay [6] (setting [9]), 84%; in assay [6] (setting [10]) it was 103%. The Her2 level in assay [2] is 79.5% (inactive). Also, the differential viability (reversal) in assay [6] (H69AR cells + 2 uM doxorubicin) is 19.4% (inactive). Also, the inhibition in assay [7] is -5.33% (inactive); in assay [8] it was 8.52% (inactive).

(Values after PubChem BioAssay.)
